# Measured values as given in ChEMBL document CHEMBL5724801, “EUbOPEN Chemogenomics Library - Multiplex” (2024).
# Values joined by “and” are separate entries in the source; they are usually repeats but may differ in a detail not shown here. Equal values may be shown once.
# System: Fibroblast
# Experiment: Multiplex assay against human fibroblast
# Assay type: toxicity, cell-based
# In short: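 Cells were classed with CellPathfinder machine-learning gating, first as Hoechst high-intensity objects or normal cells, then (normal cells) as healthy, pyknosed or fragmented nuclei, and finally (pyknosed cells) as mitotic or apoptotic. Staining of live cells at seeding used Hoechst33342, BioTracker Green Microtubule Cytoskeleton Dye, MitoTracker Red and Annexin V Alexa Fluor 680, with imaging on a CQ1 microscope at 37°C and 5% CO2 after compound addition. Tubulin, mitochondrial-mass and membrane-permeability phenotypes are per cents of healthy-nucleus cells.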
# [1] = 12 h, 1 µM, compound concentration 1 uM
# [2] = 12 h, 10 µM, compound concentration 10 uM
# [3] = 24 h, 1 µM, compound concentration 1 uM
# [4] = 24 h, 10 µM, compound concentration 10 uM
# [5] = 48 h, 1 µM, compound concentration 1 uM
# [6] = 48 h, 10 µM, compound concentration 10 uM
smiles,measurement,setting,value
O=C1NC(NC23CC4CC(CC(C4)C2)C3)=N/C1=C\c1ccc2ncsc2c1,Population Apoptotic (%),[1],51.97% and 44.44%
same,Population Fragmented Nuclei (%),[1],23.55% and 19.79%
same,Population Healthy Nuclei (%),[1],57.53% and 66.62%
same,Population Hoechst High Intensity Objects (%),[1],0%
same,Population Membrane Permeable-Phenotype (%),[1],1.3% and 2.27%
same,Population Mitochondria Different-Phenotype (%),[1],3.63% and 2.49%
same,Population Mitotic Cells (%),[1],48.03% and 55.56%
same,Population Normal (%),[1],100%
same,Population Pyknosed Nuclei (%),[1],18.93% and 13.6%
same,Population Tubulin-Different-Phenotype (%),[1],8.81% and 11.79%
same,Total Cell Count,[1],671 and 662
same,Population Apoptotic (%),[2],45.21% and 45.31%
same,Population Fragmented Nuclei (%),[2],36.23% and 36.1%
same,Population Healthy Nuclei (%),[2],32.66% and 30.01%
same,Population Hoechst High Intensity Objects (%),[2],28.04% and 33.79%
same,Population Membrane Permeable-Phenotype (%),[2],0.36% and 0.46%
same,Population Mitochondria Different-Phenotype (%),[2],0%
same,Population Mitotic Cells (%),[2],54.79% and 54.69%
same,Population Normal (%),[2],71.96% and 66.21%
same,Population Pyknosed Nuclei (%),[2],31.11% and 33.89%
same,Population Tubulin-Different-Phenotype (%),[2],0.73% and 7.37%
same,Total Cell Count,[2],1166 and 1092
same,Population Apoptotic (%),[3],49.15% and 52.44%
same,Population Fragmented Nuclei (%),[3],25.03% and 19.5%
same,Population Healthy Nuclei (%),[3],59% and 67.8%
same,Population Hoechst High Intensity Objects (%),[3],0% and 0.15%
same,Population Membrane Permeable-Phenotype (%),[3],2.52% and 1.37%
same,Population Mitochondria Different-Phenotype (%),[3],0.92% and 0.91%
same,Population Mitotic Cells (%),[3],50.85% and 47.56%
same,Population Normal (%),[3],100% and 99.85%
same,Population Pyknosed Nuclei (%),[3],15.97% and 12.69%
same,Population Tubulin-Different-Phenotype (%),[3],12.84% and 17.12%
same,Total Cell Count,[3],739 and 647
same,Population Apoptotic (%),[4],48.2% and 49.02%
same,Population Fragmented Nuclei (%),[4],28.62% and 33.38%
same,Population Healthy Nuclei (%),[4],37.8% and 32.44%
same,Population Hoechst High Intensity Objects (%),[4],27.11% and 32.18%
same,Population Membrane Permeable-Phenotype (%),[4],0.64% and 0.41%
same,Population Mitochondria Different-Phenotype (%),[4],0.32% and 0%
same,Population Mitotic Cells (%),[4],51.8% and 50.98%
same,Population Normal (%),[4],72.89% and 67.82%
same,Population Pyknosed Nuclei (%),[4],33.57% and 34.18%
same,Population Tubulin-Different-Phenotype (%),[4],1.6% and 2.89%
same,Total Cell Count,[4],1136 and 1100
same,Population Apoptotic (%),[5],58.9% and 52.22%
same,Population Fragmented Nuclei (%),[5],13.24% and 13.94%
same,Population Healthy Nuclei (%),[5],69.8% and 71.47%
same,Population Hoechst High Intensity Objects (%),[5],0%
same,Population Membrane Permeable-Phenotype (%),[5],1.5% and 2.72%
same,Population Mitochondria Different-Phenotype (%),[5],1.5% and 0.91%
same,Population Mitotic Cells (%),[5],41.1% and 47.78%
same,Population Normal (%),[5],100%
same,Population Pyknosed Nuclei (%),[5],16.96% and 14.59%
same,Population Tubulin-Different-Phenotype (%),[5],20.97% and 31.75%
same,Total Cell Count,[5],861 and 617
same,Population Apoptotic (%),[6],50.75% and 49.7%
same,Population Fragmented Nuclei (%),[6],29.22% and 30.74%
same,Population Healthy Nuclei (%),[6],35.44% and 26.72%
same,Population Hoechst High Intensity Objects (%),[6],25.71% and 37.77%
same,Population Membrane Permeable-Phenotype (%),[6],0.6% and 0.49%
same,Population Mitochondria Different-Phenotype (%),[6],0.6% and 0%
same,Population Mitotic Cells (%),[6],49.25% and 50.3%
same,Population Normal (%),[6],74.29% and 62.23%
same,Population Pyknosed Nuclei (%),[6],35.34% and 42.54%
same,Population Tubulin-Different-Phenotype (%),[6],1.19% and 2.91%
same,Total Cell Count,[6],1276 and 1239
CCOC(=O)c1c(/C(C#N)=C\N)c2ccc(Cl)c(Cl)c2n1C,Population Fragmented Nuclei (%),[1],11.86% and 4.52%
same,Population Healthy Nuclei (%),[1],64.41% and 76.92%
same,Population Hoechst High Intensity Objects (%),[1],0%
same,Population Membrane Permeable-Phenotype (%),[1],0% and 2.94%
same,Population Mitochondria Different-Phenotype (%),[1],11.84% and 14.71%
same,Population Mitotic Cells (%),[1],96.43% and 85.37%
same,Population Normal (%),[1],100%
same,Population Pyknosed Nuclei (%),[1],23.73% and 18.55%
same,Population Tubulin-Different-Phenotype (%),[1],10.53% and 18.82%
same,Total Cell Count,[1],118 and 221
same,Population Apoptotic (%),[2],24.32% and 12.77%
same,Population Fragmented Nuclei (%),[2],10.92% and 3.83%
same,Population Healthy Nuclei (%),[2],67.82% and 76.17%
same,Population Hoechst High Intensity Objects (%),[2],0%
same,Population Membrane Permeable-Phenotype (%),[2],4.24% and 1.12%
same,Population Mitochondria Different-Phenotype (%),[2],3.39% and 7.82%
same,Population Mitotic Cells (%),[2],75.68% and 87.23%
same,Population Normal (%),[2],100%
same,Population Pyknosed Nuclei (%),[2],21.26% and 20%
same,Population Tubulin-Different-Phenotype (%),[2],15.25% and 16.2%
same,Total Cell Count,[2],174 and 235
same,Population Apoptotic (%),[3],0% and 20.83%
same,Population Fragmented Nuclei (%),[3],7.25% and 3.83%
same,Population Healthy Nuclei (%),[3],72.46% and 85.96%
same,Population Hoechst High Intensity Objects (%),[3],0%
same,Population Membrane Permeable-Phenotype (%),[3],4% and 1.98%
same,Population Mitochondria Different-Phenotype (%),[3],3% and 6.93%
same,Population Mitotic Cells (%),[3],100% and 79.17%
same,Population Normal (%),[3],100%
same,Population Pyknosed Nuclei (%),[3],20.29% and 10.21%
same,Population Tubulin-Different-Phenotype (%),[3],11% and 18.81%
same,Total Cell Count,[3],138 and 235
same,Population Apoptotic (%),[4],14.81% and 20.59%
same,Population Fragmented Nuclei (%),[4],8.02% and 1.27%
same,Population Healthy Nuclei (%),[4],77.54% and 84.39%
same,Population Hoechst High Intensity Objects (%),[4],0%
same,Population Membrane Permeable-Phenotype (%),[4],3.45% and 2.5%
same,Population Mitochondria Different-Phenotype (%),[4],4.14% and 7%
same,Population Mitotic Cells (%),[4],85.19% and 79.41%
same,Population Normal (%),[4],100%
same,Population Pyknosed Nuclei (%),[4],14.44% and 14.35%
same,Population Tubulin-Different-Phenotype (%),[4],11.03% and 18.5%
same,Total Cell Count,[4],187 and 237
same,Population Apoptotic (%),[5],40% and 25%
same,Population Fragmented Nuclei (%),[5],12.18% and 3.67%
same,Population Healthy Nuclei (%),[5],84.62% and 91.43%
same,Population Hoechst High Intensity Objects (%),[5],0%
same,Population Membrane Permeable-Phenotype (%),[5],0% and 2.68%
same,Population Mitotic Cells (%),[5],60% and 75%
same,Population Normal (%),[5],100%
same,Population Pyknosed Nuclei (%),[5],3.21% and 4.9%
same,Population Tubulin-Different-Phenotype (%),[5],7.58% and 20.98%
same,Total Cell Count,[5],156 and 245
same,Population Apoptotic (%),[6],44.44% and 21.05%
same,Population Fragmented Nuclei (%),[6],8.78% and 2.61%
same,Population Healthy Nuclei (%),[6],86.83% and 89.13%
same,Population Hoechst High Intensity Objects (%),[6],0%
same,Population Membrane Permeable-Phenotype (%),[6],0.56% and 2.93%
same,Population Mitochondria Different-Phenotype (%),[6],11.24% and 1.95%
same,Population Mitotic Cells (%),[6],55.56% and 78.95%
same,Population Normal (%),[6],100%
same,Population Pyknosed Nuclei (%),[6],4.39% and 8.26%
same,Total Cell Count,[6],205 and 230
CCn1c(-c2nonc2N)nc2c(C#CC(C)(C)O)ncc(OCC3CCCNC3)c21 (stereo not given),Population Apoptotic (%),[1],9.09% and 27.03%
same,Population Fragmented Nuclei (%),[1],15.15% and 9.22%
same,Population Healthy Nuclei (%),[1],64.85% and 77.66%
same,Population Hoechst High Intensity Objects (%),[1],0%
same,Population Membrane Permeable-Phenotype (%),[1],4.67% and 1.83%
same,Population Mitochondria Different-Phenotype (%),[1],8.41% and 8.68%
same,Population Mitotic Cells (%),[1],90.91% and 72.97%
same,Population Normal (%),[1],100%
same,Population Pyknosed Nuclei (%),[1],20% and 13.12%
same,Population Tubulin-Different-Phenotype (%),[1],9.35% and 19.63%
same,Total Cell Count,[1],165 and 282
same,Population Apoptotic (%),[2],13.33% and 12.2%
same,Population Fragmented Nuclei (%),[2],17.67% and 9.62%
same,Population Healthy Nuclei (%),[2],66.43% and 74.62%
same,Population Hoechst High Intensity Objects (%),[2],0%
same,Population Membrane Permeable-Phenotype (%),[2],6.91% and 2.06%
same,Population Mitochondria Different-Phenotype (%),[2],25% and 13.4%
same,Population Mitotic Cells (%),[2],86.67% and 87.8%
same,Population Normal (%),[2],100%
same,Population Pyknosed Nuclei (%),[2],15.9% and 15.77%
same,Population Tubulin-Different-Phenotype (%),[2],35.64% and 40.21%
same,Total Cell Count,[2],283 and 260
same,Population Fragmented Nuclei (%),[3],14.1% and 7.45%
same,Population Healthy Nuclei (%),[3],73.08% and 80.78%
same,Population Hoechst High Intensity Objects (%),[3],0%
same,Population Membrane Permeable-Phenotype (%),[3],0.88% and 1.46%
same,Population Mitochondria Different-Phenotype (%),[3],5.26% and 11.65%
same,Population Mitotic Cells (%),[3],90% and 63.33%
same,Population Normal (%),[3],100%
same,Population Pyknosed Nuclei (%),[3],12.82% and 11.76%
same,Total Cell Count,[3],156 and 255
same,Population Apoptotic (%),[4],7.41% and 9.09%
same,Population Fragmented Nuclei (%),[4],24.25% and 15.79%
same,Population Healthy Nuclei (%),[4],61.04% and 77.78%
same,Population Hoechst High Intensity Objects (%),[4],0%
same,Population Membrane Permeable-Phenotype (%),[4],1.79% and 2.26%
same,Population Mitotic Cells (%),[4],92.59% and 90.91%
same,Population Normal (%),[4],100%
same,Population Pyknosed Nuclei (%),[4],14.71% and 6.43%
same,Population Tubulin-Different-Phenotype (%),[4],40.18% and 33.08%
same,Total Cell Count,[4],367 and 342
same,Population Apoptotic (%),[5],23.08% and 33.33%
same,Population Fragmented Nuclei (%),[5],5.03% and 4.44%
same,Population Healthy Nuclei (%),[5],86.79% and 87.1%
same,Population Hoechst High Intensity Objects (%),[5],0%
same,Population Membrane Permeable-Phenotype (%),[5],2.9% and 4.63%
same,Population Mitotic Cells (%),[5],76.92% and 66.67%
same,Population Normal (%),[5],100%
same,Population Pyknosed Nuclei (%),[5],8.18% and 8.47%
same,Total Cell Count,[5],159 and 248
same,Population Apoptotic (%),[6],30% and 29.41%
same,Population Fragmented Nuclei (%),[6],21.53% and 21.32%
same,Population Healthy Nuclei (%),[6],69.97% and 74.37%
same,Population Hoechst High Intensity Objects (%),[6],0%
same,Population Membrane Permeable-Phenotype (%),[6],1.21% and 0.68%
same,Population Mitochondria Different-Phenotype (%),[6],8.91% and 1.71%
same,Population Mitotic Cells (%),[6],70% and 70.59%
same,Population Normal (%),[6],100%
same,Population Pyknosed Nuclei (%),[6],8.5% and 4.31%
same,Population Tubulin-Different-Phenotype (%),[6],29.55% and 33.11%
same,Total Cell Count,[6],353 and 394
